Data set [1] can be described thus: Cytotoxicity against human HepG2 cells after 24 to 48 hrs by WST-1 assay. The format is cell-based. For orientation: Tetrazolium assays rely on reduction of a dye to a coloured formazan, in cell work by metabolically active cells.
The test system of a further data set is Enterococcus faecalis. Description: Antimicrobial activity against Enterococcus faecalis after 16 to 20 hrs by two-fold microdilution broth method. Type of data set: functional.
Data set [2] is described as follows: Inhibition of Staphylococcus aureus recombinant BPL using 3H-biotin as substrate after 10 mins by liquid scintillation counting analysis. As to conditions: read-out: Ki(app). In a few lines:
(§1)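 In vitro biotinylation assay measuring radiolabeled biotin incorporation onto an acceptor protein by each recombinant BPL, run at varying inhibitor concentrations. Apparent Ki was fitted with the Morrison tight-binding equation, accounting for the BPL concentration in the assay. It was then extrapolated using each enzyme's apparent K_M for biotin, assuming inhibition competitive with biotin.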

Data set [3] can be described thus: Inhibition of Acinetobacter calcoaceticus recombinant BPL using 3H-biotin as substrate after 10 mins by liquid scintillation counting analysis. The conditions noted are these: read-out: Ki(app). In a few lines:
as §1

For another data set, the system named is Staphylococcus. Description: Antimicrobial activity against coagulase-negative Staphylococcus after 16 to 20 hrs by two-fold microdilution broth method. Type of data set: functional. A general note: In broth dilution the organism is exposed to a series of concentrations in liquid medium.
A short description of data set [4]: Inhibition of Klebsiella pneumonia recombinant BPL using 3H-biotin as substrate after 10 mins by liquid scintillation counting analysis. Set-up: species or system Klebsiella pneumoniae. The conditions noted are these: read-out: Ki(app). The gist of the method:
as §1

Data set [5] concerns Mycobacterium tuberculosis. Description: Antimicrobial activity against Mycobacterium tuberculosis 37892293 after 16 to 20 hrs by two-fold microdilution broth method. Type of data set: functional.
The subject of data set [6] is Staphylococcus aureus. Put plainly: Competitive inhibition of Staphylococcus aureus recombinant BPL using 3H-biotin as substrate by Lineweaver-Burk plot analysis. The gist of the method: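 S. aureus BPL biotinylation with ³H-biotin: enzyme velocity measured across varying biotin concentrations at inhibitor 0, 20, 100 and 200 nM. Double-reciprocal Lineweaver–Burk plots of 1/velocity vs 1/biotin were used to define the inhibition mode, with K_M and V_max compared across inhibitor levels. Points are mean ± SEM of three replicates.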

The next data set has as its system Enterococcus faecium. Put plainly: Antimicrobial activity against Enterococcus faecium after 16 to 20 hrs by two-fold microdilution broth method. The format is functional.
Data set [7] relates to Staphylococcus aureus. Put plainly: Antimicrobial activity against methicillin-sensitive Staphylococcus aureus after 16 to 20 hrs by two-fold microdilution broth method. The format is functional.
For the next data set, the system named is Escherichia coli. Put plainly: Antimicrobial activity against Escherichia coli ATCC 25922 after 16 to 20 hrs by two-fold microdilution broth method. The format is functional.
Data set [8] in a line: Inhibition of Mycobacterium tuberculosis recombinant BPL using 3H-biotin as substrate after 10 mins by liquid scintillation counting analysis. The conditions noted are these: read-out: Ki(app). The gist of the method:
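Recombinant BPL activity was measured as radiolabelled biotin incorporated onto an acceptor protein, across a range of inhibitor concentrations. Apparent Ki came from the Morrison tight-binding equation, because Ki values lay within 10-fold of the BPL concentration used. Binding was treated as competitive with biotin, so values were extrapolated using the apparent KM for biotin.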

Data set [9] concerns Mycobacterium tuberculosis. Description: Antimicrobial activity against Mycobacterium tuberculosis H37Rv after 16 to 20 hrs by two-fold microdilution broth method. Type of data set: functional.
For data set [10], the system named is Mycobacterium tuberculosis. Description: Antimicrobial activity against Mycobacterium tuberculosis 3688023 after 16 to 20 hrs by two-fold microdilution broth method. Type of data set: functional.
In data set [11] the test system is Staphylococcus aureus. Put plainly: Antimicrobial activity against methicillin-resistant Staphylococcus aureus after 16 to 20 hrs by two-fold microdilution broth method. The format is functional.

In brackets after ≈: the same amount, converted by molar mass. Activity calls are given as the source filed them.

`Nc1ncnc2c1ncn2[C@@H]1O[C@H](COP(=O)(O)OCCCCC[C@@H]2SC[C@@H]3NC(=O)N[C@@H]32)[C@@H](O)[C@H]1O` yielded a 50% cytotoxic concentration (CC50) in data set [1] above 200 µg/mL. Besides, the minimum inhibitory concentration (MIC) in the data set on Enterococcus faecalis is above 128 µg/mL; in the data set on Staphylococcus, 1 µg/mL (≈ 1.79 µM); in data set [5], 2.5 µg/mL (≈ 4.47 µM); against Enterococcus faecium it was above 128 µg/mL; against Staphylococcus aureus [7] it was 2 µg/mL (≈ 3.57 µM); against Escherichia coli it was above 128 µg/mL. Besides, the MIC in data set [9] is 2.5 µg/mL (≈ 4.47 µM); in data set [10], 0.5 µg/mL (≈ 0.894 µM); against Staphylococcus aureus [11], 2 µg/mL (≈ 3.57 µM). For the same molecule, the Ki in data set [2] is 18 nM; in [3], 461 nM; in [4], 482 nM; in [8], 52 nM. Further, the inhibition result in the data set on Staphylococcus aureus [6] is “Active”.
In the case of `Nc1ncnc2c1ncn2[C@@H]1O[C@H](CNS(=O)(=O)NC(=O)CCCC[C@@H]2SC[C@@H]3NC(=O)N[C@@H]32)[C@@H](O)[C@H]1O`, the MIC in [5], in [9] and in [10] was 0.1 µg/mL (≈ 0.175 µM) throughout.

For orientation: CC50 means the concentration giving 50% cytotoxicity. Read a low CC50 as harm at low concentration. For orientation: MIC means the smallest concentration in the dilution series that meets the test's criterion for growth inhibition. Low values mean inhibition by little substance, high ones a need for much substance.

Values taken from ChEMBL document CHEMBL3421591, “Improved Synthesis of Biotinol-5'-AMP: Implications for Antibacterial Discovery” (ACS Med Chem Lett, 2015).
